pIC50: −log10 of the molar value. Calls of active or inactive are those of the source. The rule behind the calls is not given here.
Key:
[1] = target: T1, Luciferin 4-monooxygenase (Photinus pyralis, UniProt P08659); assay: (§1) Inhibition of Photinus pyralis luciferase by Steady-Glo reporter gene assay
Outline: (§2)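 5 nM purified P. pyralis luciferase in SteadyGlo or BrightGlo reporter-gene reagent; no extra ATP or D-luciferin added. 1536-well luminescence. Curves from 16 two-fold concentrations in duplicate, repeated on two or three separate days.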

[2] = target: T1, Luciferin 4-monooxygenase; assay: Inhibition of Photinus pyralis luciferase
[3] = target: T1, Luciferin 4-monooxygenase; assay: Inhibition of Photinus pyralis luciferase by PK-Light assay
[4] = target: T1, Luciferin 4-monooxygenase; assay: Inhibition of Photinus pyralis luciferase by Easy lite assay
Outline: (§3)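 Detection by 2 µL of EasyLite or Kinase-Glo reagent (Kinase-Glo containing P. pennsylvanica luciferase). 1536-well luminescence. 16 two-fold concentrations, duplicate wells, repeated on two or three days.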

[5] = target: T1, Luciferin 4-monooxygenase; assay: (§4) Inhibition of Photinus pyralis luciferase by BrightGlo reporter gene assay; outline: as §2
[6] = target: T2, Luciferin 4-monooxygenase (Photuris pensylvanica, UniProt Q27757); assay: (§5) Inhibition of luciferase Photuris pennsylvanica by Promega Kinase-Glo assay; outline: as §3
T2 sequence (Q27757 whole entry): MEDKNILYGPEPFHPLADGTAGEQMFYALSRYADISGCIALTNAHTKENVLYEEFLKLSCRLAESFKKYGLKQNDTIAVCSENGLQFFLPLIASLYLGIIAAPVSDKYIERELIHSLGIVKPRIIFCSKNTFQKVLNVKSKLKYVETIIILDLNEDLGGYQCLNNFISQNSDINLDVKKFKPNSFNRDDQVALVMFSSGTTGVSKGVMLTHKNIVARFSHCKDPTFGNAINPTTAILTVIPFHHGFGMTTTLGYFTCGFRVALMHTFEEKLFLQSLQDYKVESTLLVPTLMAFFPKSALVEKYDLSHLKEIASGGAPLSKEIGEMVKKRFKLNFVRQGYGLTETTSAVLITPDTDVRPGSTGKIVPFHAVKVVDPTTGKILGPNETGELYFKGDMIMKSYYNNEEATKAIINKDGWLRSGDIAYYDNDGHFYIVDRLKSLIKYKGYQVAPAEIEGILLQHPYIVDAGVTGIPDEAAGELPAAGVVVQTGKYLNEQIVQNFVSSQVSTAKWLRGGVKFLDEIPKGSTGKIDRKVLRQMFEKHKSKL

[7] = target: T3, Luciferin 4-monooxygenase (Photuris pensylvanica) (UniProt Q27757); assay: as §5; outline: as §3
T3 sequence (whole entry): T2 sequence (Q27757 whole entry)

[8] = Inhibition of Renilla reniformis luciferase
[9] = target: Luciferin 4-monooxygenase (Photinus pyralis) (UniProt P08659); assay: Inhibition of Photinus pyralis luciferase at 1 uM
[10] = target: Luciferin 4-monooxygenase (Photinus pyralis) (UniProt P08659); assay: as §1; outline: as §2
[11] = target: Luciferin 4-monooxygenase (Photinus pyralis) (UniProt P08659); assay: as §4; outline: as §2
[12] = target: Luciferin 4-monooxygenase (Photinus pyralis) (UniProt P08659); assay: Inhibition of Photinus pyralis luciferase at 0.04 uM
[13] = target: Luciferin 4-monooxygenase (Photinus pyralis) (UniProt P08659); assay: Inhibition of Photinus pyralis luciferase at 3 uM
[14] = target: T3, Luciferin 4-monooxygenase (Photuris pensylvanica); assay: Inhibition of Photuris pennsylvanica luciferase at 57 uM by Promega Kinase-Glo assay

T1 sequence (P08659 whole entry): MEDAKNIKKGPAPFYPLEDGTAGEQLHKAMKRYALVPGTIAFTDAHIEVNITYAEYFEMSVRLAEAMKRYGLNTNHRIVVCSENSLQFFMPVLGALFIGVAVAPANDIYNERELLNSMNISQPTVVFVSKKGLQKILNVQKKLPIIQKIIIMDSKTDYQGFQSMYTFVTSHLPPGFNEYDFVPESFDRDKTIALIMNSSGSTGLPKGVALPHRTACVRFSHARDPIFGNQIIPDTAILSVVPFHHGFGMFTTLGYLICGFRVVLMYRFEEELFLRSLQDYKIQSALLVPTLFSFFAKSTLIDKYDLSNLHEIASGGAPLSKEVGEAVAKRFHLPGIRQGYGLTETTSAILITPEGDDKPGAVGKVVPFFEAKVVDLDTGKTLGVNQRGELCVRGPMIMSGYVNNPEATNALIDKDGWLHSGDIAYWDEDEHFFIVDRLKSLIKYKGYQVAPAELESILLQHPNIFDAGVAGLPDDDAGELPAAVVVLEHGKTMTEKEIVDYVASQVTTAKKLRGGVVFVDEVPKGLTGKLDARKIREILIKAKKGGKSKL
Luciferin 4-monooxygenase (Photinus pyralis), sequence (P08659 whole entry): as above

Row | SMILES | pIC50 [1] | pIC50 [2] | pIC50 [3] | pIC50 [4] | pIC50 [5] | pIC50 [6] | Activity [7] | pIC50 [8] | inhibition [9] [%] | Activity [10] | Activity [11] | inhibition [12] [%] | inhibition [13] [%] | Activity [14]
1 | Cc1ccc(-c2nc(-c3ccccc3)no2)c(Cl)c1 | 6.80 | 6.82 | 6.30 | 6.40 | 6.52 | 4.98 |  |  |  |  |  |  |  | 
2 | CCOc1ccc2nc(NC(=O)Nc3cccs3)sc2c1 | 4.92 | 6.22 | 5.84 | 5.68 | 4.95 |  | inactive |  |  |  |  |  |  | 
3 | CN(C)c1ccc(N/C=C\C(=O)c2ccccc2)cc1 | 6.22 | 6.68 | 6.22 | 6.40 | 6.15 | 5.49 |  | 4.96 |  |  |  |  |  | 
4 | O=c1cc(-c2ccccc2O)oc2ccc3ccccc3c12 | 7.22 | 7.30 | 6.15 | 6.70 | 7.05 | 4.85 |  |  |  |  |  |  |  | 
5 | O=C(N/N=C/c1ccccc1O)c1ccccc1O | 4.70 | 6.10 | 5.60 | 5.44 | 5.59 |  | inactive |  |  |  |  |  |  | 
6 | COc1ccc(C(=O)NC(=O)Nc2cc(C)ccn2)cc1 | 5.92 | 6.39 | 6.01 | 6.43 | 6.00 | 5.16 |  |  |  |  |  |  |  | 
7 | CS(=O)(=O)c1ccc2nc(NC(=O)c3cccs3)sc2c1 | 5.60 | 5.96 | 5.21 | 5.89 | 5.49 | 5.02 |  |  |  |  |  |  |  | 
8 | CCOc1ccc(NC(=O)c2ccccc2OC)cc1 | < 4.30 | 6.22 | 5.55 | 5.82 | 5.08 |  | inactive |  |  |  |  |  |  | 
9 | COc1cccc(-c2cc(=O)c3ccccc3o2)c1N | < 4.00 | 5.21 | 5.19 | 4.96 | 4.22 |  | inactive |  |  |  |  |  |  | 
10 | CCN(CC)c1ccc2cc(-c3nc4ccccc4n3C)c(=O)oc2c1 |  |  |  |  |  |  |  |  | 28 |  |  |  |  | 
11 | COc1ccc(C(=O)Nc2ccc(C)cn2)c(OC)c1 | 6.30 | 7.10 | 6.60 | 6.55 | 6.70 | 4.85 |  |  |  |  |  |  |  | 
12 | Cc1ccc(-c2noc(-c3ccccc3Br)n2)cc1 | 4.96 | 6.00 | 5.48 | 5.64 | 4.92 |  | inactive |  |  |  |  |  |  | 
13 | CCOc1ccc(-c2cc(C(=O)N3CCC4(CC3)OCCO4)c3ccccc3n2)cc1 |  | 6.15 | 5.85 | 6.00 |  | < 4.30 |  | 4.96 |  | inactive | inactive |  |  | 
14 | CN(C)c1ccc(/C=C2\C(=O)Nc3ccccc32)cc1 |  |  |  |  |  |  | inactive | 4.72 |  |  |  |  |  | 
15 | c1ccc(-c2noc(-c3ccc4ccccc4c3)n2)nc1 | 6.70 | 7.00 | 6.66 | 6.66 | 6.70 | 4.95 |  | 4.60 |  |  |  |  |  | 
16 | O=C(/C=C\Nc1ccccn1)c1ccc(Cl)cc1 | 6.30 | 5.70 | 5.39 | 5.33 | 5.92 |  | inactive |  |  |  |  |  |  | 
17 | Clc1ccc(-c2nc(-c3ccccn3)no2)cc1Cl | 5.48 | 6.08 | 5.39 | 5.72 | 5.41 | 4.72 |  |  |  |  |  |  |  | 
18 | CCN(CC)c1ccc2cc(-c3nc4ccccc4[nH]3)c(=O)oc2c1 | 6.92 | 6.62 | 6.42 | 4.85 | 6.40 | 4.80 |  | 5.28 |  |  |  | 100 |  | 
19 | COc1ccc(-c2cc3ccc(OCc4nn[nH]n4)cc3oc2=O)cc1 | 5.00 | 5.96 | 5.27 | 5.49 | 4.88 |  | inactive |  |  |  |  |  | 100 | 
20 | c1ccc(-c2noc(-c3ccc4ccccc4c3)n2)cc1 | 5.85 | 6.40 | 5.80 | 5.68 | 5.59 |  | inactive |  |  |  |  |  |  | 
21 | COc1ccc2nc(NC(=O)c3ccoc3C)sc2c1 | 4.99 | 5.92 | 5.68 | 5.35 | 5.23 | 5.44 |  |  |  |  |  |  |  | 

Row | SMILES | pIC50 [1] | pIC50 [2] | pIC50 [3] | pIC50 [4] | pIC50 [5] | pIC50 [6] | Activity [7] | pIC50 [8] | inhibition [9] [%] | Activity [10] | Activity [11] | inhibition [12] [%] | inhibition [13] [%] | Activity [14]
22 | CCOc1ccc(-c2cc(C(=O)N3CCN(c4ccccn4)CC3)c3ccccc3n2)cc1 |  |  |  |  |  |  |  | 4.96 |  | inactive | inactive |  |  | 
23 | Cc1cccc(C#Cc2ccccc2)n1 | < 4.00 | 5.33 | 5.18 | 5.13 | 4.52 |  | inactive |  |  |  |  |  |  | 
24 | C[C@@H](C(=O)O)c1ccc(N2Cc3ccccc3C2=O)cc1 [(R)-INDOPROFEN] | 5.00 | 6.70 | 5.33 | 5.44 | 5.28 | < 4.30 |  |  |  |  |  |  |  | 
25 | Clc1cccc(-c2nc(-c3ccccn3)no2)c1 | 5.82 | 6.30 | 5.68 | 6.15 | 5.92 | 5.13 |  | < 4.30 |  |  |  |  |  | 
26 | Cc1ccc(-c2cc(C(=O)N3CCN(c4ncccn4)CC3)c3ccccc3n2)cc1 |  |  |  |  |  |  |  | < 4.60 |  | inactive | inactive |  |  | 
27 | Cc1ccc2nc(NC(=O)c3cccs3)sc2c1 | 5.16 | 6.30 | 5.85 | 5.77 | 5.17 | < 4.30 |  |  |  |  |  |  |  | 
28 | Clc1cccc(/C=N\C=N\c2cccc(Cl)c2)c1 |  | 5.35 | 5.11 | 4.94 |  |  | inactive | < 4.30 |  | inactive | inactive |  |  | 
29 | CCOc1ccc(-c2cc(C(=O)N3CCN(C)CC3)c3ccccc3n2)cc1 |  | 5.89 | 5.62 | 5.96 |  | < 4.30 |  | < 4.60 |  | inactive | inactive |  |  | 
30 | O=C(/C=C\Nc1ccc(F)cc1)c1ccco1 | 5.40 | 6.00 | 5.44 | 5.96 | 5.44 | 4.85 |  |  |  |  |  |  |  | 
31 | O=C(/C=C\Nc1cccc(F)c1)c1ccc2c(c1)OCO2 | 6.05 | 6.52 | 5.92 | 5.92 | 5.72 | < 4.30 |  |  |  |  |  |  |  | 
32 | CCOC(=O)N1CCN(C(=O)c2cc(-c3ccc(OCC)cc3)nc3ccccc23)CC1 |  | 6.05 | 5.85 | 6.00 |  | < 4.30 |  | 4.70 |  | inactive | inactive |  |  | 
33 | CCOc1ccc2nc(NC(=O)c3ccoc3C)sc2c1 | 5.44 | 6.19 | 5.38 | 5.24 | 5.40 | 5.42 |  |  |  |  |  |  |  | 
34 | CN1CCN(C(=O)COc2ccc(-c3nc4ccccc4s3)cc2)CC1 | 6.00 | 6.52 | 6.05 | 6.40 | 5.19 |  | inactive |  |  |  |  |  |  | 
35 | Cc1cccc(/C=C/c2ccccc2)n1 | < 4.00 | 5.37 | 4.77 | 4.96 | 4.62 | < 4.30 |  |  |  |  |  |  |  | 
36 | O=c1c2ccccc2cnn1-c1nc2ccccc2s1 | 6.22 | 6.52 | 6.70 | 6.82 | 6.15 | 5.29 |  |  |  |  |  |  |  | 
37 | Brc1ccc(-c2nc(-c3ccccn3)no2)o1 | 5.59 | 5.49 | 4.89 | 5.29 | 4.92 | 4.92 |  |  |  |  |  |  |  | 
38 | Cc1ccc(C(=O)Nc2nc3ccc(S(C)(=O)=O)cc3s2)s1 | 5.00 | 5.96 | 5.27 | 5.49 | 4.88 |  | inactive |  |  |  |  |  |  | inactive
39 | CC(C)(C)C(=O)Nc1ccc(NC(=O)c2cccc(O)c2)nc1 | 6.10 | 6.15 | 5.30 | 6.10 | 5.14 | < 4.52 |  |  |  |  |  |  |  | 
40 | O=C(/C=C\Nc1ccccc1Br)c1ccccn1 | 6.70 | 7.10 | 6.77 | 6.77 | 7.10 | 5.00 |  | < 4.30 |  |  |  |  |  | 
41 | Cc1ccc(C(=O)Cn2c3c(sc2=N)CCCC3)cc1 | 5.55 | 6.49 | 5.96 | 5.74 | 6.22 |  | inactive |  |  |  |  |  |  | 
42 | Cc1ccc(-c2nc(-c3ccccn3)no2)cc1Cl | 5.80 | 6.66 | 5.68 | 6.10 | 5.85 | 4.66 |  |  |  |  |  |  |  | 

— ChEMBL document CHEMBL1144767, “Characterization of chemical libraries for luciferase inhibitory activity” (J Med Chem, 2008)
